Assay results from different studies.
Target: Sodium-dependent noradrenaline transporter (SLC6A2, Homo sapiens, UniProt P23975)

Structure (SMILES)	read-out	action	technique	cell line	concentration	inhibition
Clc1ccc(C(c2ccc(Cl)cc2)c2nnnn2CCCN2CCC(Cc3ccccc3)CC2)cc1	transporter uptake	inhibitor		HEK293	1 µM	8.36%
COC(=O)c1ccc(-n2c(C)cc(C(=O)CSc3ccc(NC(C)=O)cc3)c2C)cc1	ligand displacement		radioligand		10 µM	50%
O=C(Nc1ccc(S(=O)(=O)N2CCC(Cl)CC2)cc1)c1ccc([N+](=O)[O-])o1	ligand displacement		radioligand		10 µM	28%
CCCNc1nc2ccccc2n1Cc1ccc(Cl)cc1	ligand displacement				10 µM	21.9%
Nc1ccc(-c2ccncc2)cc1NC(=O)N1CCCC1	cell-free assay				10 µM	15%
O[C@@H]1[C@H](O)[C@@H]2C[C@@H]2[C@H]1n1cnc2c(NCCc3ccccc3)nc(C#Cc3ccccc3Cl)nc21	ligand displacement		radioligand		10 µM	24%
c1ccc(C2CCN(CCCCn3nnnc3C(c3ccccc3)c3ccccc3)CC2)cc1	transporter uptake	inhibitor		HEK293	1 µM	66.3%
O=C(c1ccc(Cl)cc1)N(Cc1ccccc1)C1CCCCC1	cell-free assay				10 µM	14.9%
c1ccc(CCCC2CCN(CCCCn3nnnc3C(c3ccccc3)c3ccccc3)CC2)cc1	transporter uptake	inhibitor		HEK293	1 µM	73.9%
O[C@@H]1[C@H](O)[C@@H]2C[C@@H]2[C@H]1n1cnc2c(NCc3cccc(Cl)c3)nc(C#Cc3ccccc3)nc21	ligand displacement		radioligand		10 µM	34%
Clc1ccc(C(c2ccc(Cl)cc2)c2nnnn2CCCCN2CCC(Cc3ccccc3)CC2)cc1	transporter uptake	inhibitor		HEK293	1 µM	68.8%
COc1ccc(-n2nc(OCCCN3CCCCC3)ccc2=O)cc1	ligand displacement				1 µM	18.5%
